According to paper PMC8223195 (Molecular Diversity, 2021):

What was measured:
[1] = test system: peripheral blood mononuclear cells (PBMCs); test: In vitro apoptosis induction assay in PBMC; type: cell-based; conditions: 72 h
In short: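 Counter-screen on normal PBMCs from two healthy donors. Cells were exposed to graded test-compound concentrations with Caspase-3/7 Green Reagent added. Activated intracellular caspase-3/7 cleaves the reagent at its DEVD motif, marking apoptotic cells. Propidium iodide staining separated dead from live cells. Read-out: numbers of apoptotic and dead cells.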

[2] = test system: HEL 299 cells
[3] = test system: NCI-H460 (lung carcinoma); test: IncuCyte real-time proliferation assay, NCI-H460; type: cell-based; conditions: NCI-H460, 72 h; * mean of two independent experiments ± SEM
[4] = test system: DND-41 (acute lymphoblastic leukemia); test: IncuCyte real-time proliferation assay, DND-41; type: cell-based; conditions: DND-41, 72 h; * mean of two independent experiments ± SEM
[5] = test system: hCoV-229E; type: cell-based, human corona virus 229E; conditions: […]; (*) mean of three independent experiments ± SEM
[6] = test system: Capan-1 (pancreatic adenocarcinoma); test: IncuCyte real-time proliferation assay, Capan-1; type: cell-based; conditions: Capan-1, 72 h; * mean of two independent experiments ± SEM
[7] = test system: alpha-tubulin in HEp-2 cells; test: Tubulin immune fluorescence staining in HEp-2 cells; type: cell-based, human; conditions: HEp-2 cells treated for 3 h
[8] = test system: K-562 (chronic myeloid leukemia); test: IncuCyte real-time proliferation assay, K-562; type: cell-based; conditions: K-562, 72 h; * mean of two independent experiments ± SEM
[9] = test system: LN-229 (glioblastoma); test: IncuCyte real-time proliferation assay, LN-229; type: cell-based; conditions: LN-229, 72 h; * mean of two independent experiments ± SEM
[10] = test system: HL-60 (acute myeloid leukemia); test: IncuCyte real-time proliferation assay, HL-60; type: cell-based; conditions: HL-60, 72 h; * mean of two independent experiments ± SEM
[11] = test system: Z-138 (non-Hodgkin lymphoma); test: IncuCyte real-time proliferation assay, Z-138; type: cell-based; conditions: Z-138, 72 h; * mean of two independent experiments ± SEM
[12] = test system: HCT-116 (colorectal carcinoma); test: IncuCyte real-time proliferation assay, HCT-116; type: cell-based; conditions: HCT-116, 72 h; * mean of two independent experiments ± SEM

Compound: COc1ccc(C(=O)C2Sc3nnc(-n4nc(C)cc4C)n3NC2c2ccco2)cc1 (racemic) [Compound 5q, ( ±)-(3-(3,5-Dimethyl-1H-pyrazol-1-yl)-6-(furan-2-yl)-6,7-dihydro-5H-[1,2,4]triazolo[3,4-b][1,3,4]thiadiazin-7-yl)(4-methoxyphenyl)methanone]
- viability of normal PBMCs ([1]; PBMC from two healthy donors, 100 to 0.16 µM): did not inhibit the viability
- number of apoptotic and dead cells ([1]; PBMC, 100 µM, caspase-3/7 and PI): small increase in the number of apoptotic and dead cells
- CC50 [2]: < 800 nM
- IC50 [3]: 2500 ± 200 nM
- IC50 [4]: 600 ± 200 nM
- EC50 [5]: > 100000 nM
- IC50 [6]: 1100 ± 700 nM
- polymerization of tubulin [7]: inhibit the polymerization of tubulin in a dose-dependent manner
- IC50 [8]: 2300 ± 1600 nM
- IC50 [9]: 700 ± 90 nM
- IC50 [10]: 2000 ± 400 nM
- IC50 [11]: 400 ± 5 nM
- IC50 [12]: 1000 ± 400 nM
